The results in this text go back to the array DNA melting data of Ke et al. (doi:10.1101/2024.01.08.574731).

A short description of series [1]: folding enthalpy; higher = less favourable; fluorescence melt of hairpins on a sequencing array, two-state fit. The note with it: sodium 0.088 M. The method in brief: (§1)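 Folding enthalpy and melting temperature come from bootstrapped two-state fits to Cy3 fluorescence of library hairpins carrying annealed Cy3 and quencher oligos on a sequenced MiSeq flow cell. Imaging was done in 50 mM Na-HEPES pH 8.0, 25 mM NaCl, stepping by 2.5 °C up to 60 °C, and signals were normalised to pre-quench Cy3 and to control constructs. Results of four replicates were combined by inverse variance, and fitted temperatures were raised by 9.35 °C to match UV melts.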

Series [2] can be described thus: melting temperature; fluorescence melt of hairpins on a sequencing array, two-state fit, raised by 9.35 °C to match UV melts. The note with it: sodium 0.088 M. Summed up:
as §1

GGGCTAGGAAACTAACCC (((.(((....))).))): the folding enthalpy in series [1] is -31.5 kcal/mol. Further, the Tm in series [2] came out at 39.2 °C.
As to CGGATGCGGAAACGCCCG (((..(((....)))))), the folding enthalpy in series [1] is -23.4 kcal/mol. The Tm in series [2] was 46.9 °C.
The corresponding values for GATCCCTAGGGGATC ((((((...)))))) are -35.4 kcal/mol and 61.1 °C.
The corresponding values for GGCCTTGGAAACAAGGTC (.(((((....))))).) are -34.4 kcal/mol and 55.7 °C.
As to GCGGTAGGAAACTGTCGC (((..((....))..))), the folding enthalpy in series [1] is -30.3 kcal/mol. Further, the Tm in series [2] was 43.8 °C.
For GATCTCATTTGAGATC ((((((....)))))), in series [1], the folding enthalpy is -37.4 kcal/mol. Also, in series [2], the Tm is 55.5 °C.
Take GCACAGCGAAAGCCGCGC ((.(.((....)).).)): in series [1], the folding enthalpy was -20.3 kcal/mol. For the same sequence, the Tm in series [2] came out at 46.5 °C.
The corresponding values for GATCTTAGAAAGATC ((((((...)))))) are -31.3 kcal/mol and 41.5 °C.
Turning to GTTACCGGAAACGGCAAC (((.(((....))).))), the folding enthalpy in series [1] is -24.6 kcal/mol. The Tm in series [2] is 44 °C.
As to GGTTTTACGAAAGTAACC (((..(((....)))))), the folding enthalpy in series [1] was -11.8 kcal/mol. Further, the Tm in series [2] was found to be 31.7 °C.
The corresponding values for GATCCCCCTCGGGATC ((((((....)))))) are -34 kcal/mol and 58.2 °C.
The corresponding values for GCTACGCGAAAGCGGCGC ((..(((....)))..)) are -19.6 kcal/mol and 60.5 °C.
The like results for GGAAGGCCGAAAGGCTCC (((..(((....)))))) were, in that order, -11.9 kcal/mol and 34.6 °C.
With GGTTGTCGAAAGACACC (((.(((....)))))), in series [1], the folding enthalpy was -25.9 kcal/mol. Moreover, the Tm in series [2] came out at 53.1 °C.
The like results for GTGGGTTCGAAAGAACAC (((..(((....)))))) were, in that order, -27 kcal/mol and 57.4 °C.
The corresponding values for GGCAGGCGAAAGCCCGCC (((.(((....))).))) are -22.8 kcal/mol and 66.2 °C.
Consider GATACCACGAAAGTGATC (((..(((....)))))), for which, in series [1], the folding enthalpy was -9.05 kcal/mol. Moreover, the Tm in series [2] was determined as 21.2 °C.
With GGGATGGGAAACTATCCC (((((.(....).))))), the folding enthalpy in series [1] is -30.5 kcal/mol. In addition, the Tm in series [2] was 49.8 °C.
The like results for GCTGAGCGAAAGCACCGC ((.(.((....)).).)) were, in that order, -19 kcal/mol and 37.2 °C.
For the sequence GGCGTAGGAAACTGCGCC ((((.((....)).)))), the folding enthalpy in series [1] is -48.8 kcal/mol. Moreover, the Tm in series [2] worked out at 62.3 °C.
As for GATCAGCGATCTGATC ((((((....)))))), the folding enthalpy in series [1] is -19.5 kcal/mol. Also, the Tm in series [2] stood at 50 °C.
Turning to GCGATGGGAAACCACCGC (((.(((....))).))), the folding enthalpy in series [1] was -48.5 kcal/mol. In addition, in series [2], the Tm was 51.1 °C.
Turning to GCATCGCGAAAGCCAAGC ((.(.((....)).).)), the folding enthalpy in series [1] was -9.2 kcal/mol. Also, in series [2], the Tm was 27.5 °C.
The like results for GGTTAACGAAAGTTTACC (((.(((....))).))) were, in that order, -33.3 kcal/mol and 45.2 °C.
The like results for GGCTACGAAAGTACTGCC ((((((....)))..))) were, in that order, -22.7 kcal/mol and 39.6 °C.
The corresponding values for GTCAGCTCGAAAGAGGAC (((..(((....)))))) are -17.7 kcal/mol and 33.4 °C.
On to GTAGCCCCGAAAGGGTAC (((..(((....)))))), for which the folding enthalpy in series [1] was -13.1 kcal/mol. In addition, in series [2], the Tm was 39.1 °C.
The like results for GCTCTCGAAAGAGTCAGC ((((((....)))..))) were, in that order, -14.7 kcal/mol and 32.9 °C.
The corresponding values for CAAACAGAAATGGTTG (((.((....)).))) are -13 kcal/mol and 29.4 °C.
Consider AAGGTGAAAACCTT (((((....))))), for which, in series [1], the folding enthalpy is -17.5 kcal/mol. For the same sequence, the Tm in series [2] was 43.2 °C.
